Laboratory results from the EternaBench riboswitch data.

Test system: MS2 coat protein
Assay: apparent Kd, MS2 coat protein; higher = weaker binding; RNA-MaP array; FMN 200 µM where present
Summary of the method: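 Designs on Illumina sequencing-chip clusters, transcribed by stalled E. coli RNA polymerase, were exposed to SNAP-549-labelled MS2 coat protein in doubling steps from 0.7 or 1.5 nM up to 3 µM, without and then with constant ligand. The buffer held 100 mM Tris-HCl pH 7.5, 80 mM KCl, 4 mM MgCl2, BSA, DTT, yeast tRNA and Tween-20. Apparent Kd values are medians of filtered per-cluster binding-curve fits to green signal normalised to red-channel RNA signal and control-cluster median Fmax.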

[1] = designed as: OFF switch for flavin mononucleotide, no ligand
[2] = ligand present: flavin mononucleotide, designed as: OFF switch for flavin mononucleotide
[3] = designed as: ON switch for flavin mononucleotide, no ligand
[4] = ligand present: flavin mononucleotide, designed as: ON switch for flavin mononucleotide

## CUGUACAUAGGAUAUAGUUGCUUUUACAUGAGGAUCACCCAUGUCACUCCUCUCUCUCUUCUAGAAGGAUGUUUCU
[1]
  apparent Kd: 72.4 nM
[2]
  apparent Kd: 53.8 nM

## CUGUAGAGUUAGGAUAUCGGCGCGUGAGAAGUUUGAGAAGGGACCACAUGAGGAUCACCCAUGUGUCUUCACCU
[1]
  apparent Kd: 14.7 nM
[2]
  apparent Kd: 15.7 nM

## CUGUAGAUAUCAGGAUAUCUAUUUCCUACAUGAGGAUCACCCAUGUAGAUGAUCACCCAUGUAAAGGAGAAGGGAUAUCUAUAG
[3]
  apparent Kd: 342 nM
[4]
  apparent Kd: 180 nM

## CUGUAGAUAUCAGGAUAUCUAUUUCCUACAUGAGGAUCACCCAUGUAGGUGAUCAGCCAAGUAAAGGAGAAGGGAUAUCUAUAG
[3]
  apparent Kd: 38.5 nM
[4]
  apparent Kd: 11 nM

## CUGUGAUGGAUCCAGAAUUACAACAUGAGGAUCACCCAUGUGCAGGAUAUCGGGUUGAUAGGCGCCGAGAAGGGUAUAGUCACG
[1]
  apparent Kd: 132 nM
[2]
  apparent Kd: 132 nM

## CUGUGAUGGAUCCAGAAUUACAACAUGAGGAUCACCCAUGUGCAGGAUAUCGGGUUGAUAGGCGCCGAGAAGGGUAUGAUCACG
[1]
  apparent Kd: 164 nM
[2]
  apparent Kd: 140 nM

## CUGUGUUGCGGGCAGGAUAUGUAUUGGAGUACAUGAGGAUCACCCAUGUGCGGGUGUUUCACCCGACAGAAGGGCCAAUCGCGAC
[3]
  apparent Kd: 128 nM
[4]
  apparent Kd: 24.5 nM

## CUGUUACAUGAGGAUCACCCAUGUAAGGAUAUCUGCCACUAGAGGGUCACUUUGGGAUGGAGAAGGUACACGGG
[1]
  apparent Kd: 34.6 nM
[2]
  apparent Kd: 68.6 nM

## CUGUUAUAGGUCCAUUUUUUCAACAUGAGGAUCACCCAUGUGCAGGAUAUCGUGAUAAUUUUCAUCGAGAAGGGCAUAGUCACG
[1]
  apparent Kd: 24.9 nM
[2]
  apparent Kd: 40.1 nM

## CUUAGUUUGUAGAAGGGUGACAUGAGGAUCACCCAUGUGCGUCGCCUGGAAGACCAGGGUACGCCACAGGAUAUACAAAGUAAG
[3]
  apparent Kd: 46.7 nM
[4]
  apparent Kd: 23.1 nM

## CUUAUGCGGCAGGAUAUCGUGCUUUUCGAGCAGCGAGAAGGGUCUACAUGAGGAUCACCCAUGUCAGUGGCUCU
[1]
  apparent Kd: 18.3 nM
[2]
  apparent Kd: 37.8 nM

## CUUAUGUGAGGAUAUCAGUAGUGAUACGAUAGUAUUACUGCUGAGAAGGCACAUGAGGAUCACCCAUGUUCCUC
[1]
  apparent Kd: 117 nM
[2]
  apparent Kd: 422 nM

## CUUCAGUAAGGAUAUCAGCUUAGGAGGUUGGUAAUGAGAGCUGAGAAGGUACAUGAGGAUCACCCAUGUUAGUU
[1]
  apparent Kd: 20.3 nM
[2]
  apparent Kd: 33 nM

## CUUCGUAUAGAGGAUAUAGGAUACUUCGGUGUCCUAGAAGGCUGUACAUGAGGAUCACCCAUGUACUUCAGAUC
[1]
  apparent Kd: 12.1 nM
[2]
  apparent Kd: 14.3 nM

## CUUCUGUAAGGAUAUGUAAAUUGCUGACCACACCAGCACCGGCAGAAGGUACAUGAGGAUCACCCAUGUGGGUU
[1]
  apparent Kd: 240 nM
[2]
  apparent Kd: 148 nM

## CUUCUGUCAGGAUAUGCGAAUCACCACUGGGUCAGUGGUGAGCAGAAGGGACAUGAGGAUCACCCAUGUAAAGU
[1]
  apparent Kd: 36.3 nM
[2]
  apparent Kd: 169 nM

## CUUGAAUAAGUGAGGAUAUACUGUUAGUAAUGAUUGUAGAAGGUACAUGAGGAUCACCCAUGUUUAUUCUUUAU
[1]
  apparent Kd: 15.7 nM
[2]
  apparent Kd: 16 nM

## CUUGUACAUGAGGAUCACCCAUGUUAGGAUAUCUCGCCGUCGGCUUGCCGACGGUAUUAGAGAAGGGACUAGGG
[1]
  apparent Kd: 35.4 nM
[2]
  apparent Kd: 39.5 nM

## CUUGUACUCGGAGGAUAUCGAUAUCAAACAUGAGGAUCACCCAUGUUGAGGAUCACACAUGUAAAUGAGAAGGCUGACGUUGCU
[3]
  apparent Kd: 22.9 nM
[4]
  apparent Kd: 26.3 nM

## CUUGUGUUAGGAUAUGCGCCCUGAAGUAGAAGGGCCAGAGAGCAGAAGGAACAUGAGGAUCACCCAUGUGUGAC
[1]
  apparent Kd: 59.7 nM
[2]
  apparent Kd: 56.5 nM

## CUUUAUAAUACCUCAUGUACAUGAGGAUCACCCAUGUUAACUAAGGAUAUAUAUAAAUUAAUAAUGUAGAAGGUAGUACUAUUU
[1]
  apparent Kd: 17.3 nM
[2]
  apparent Kd: 14.8 nM

## CUUUCGUGAGGAUAUGUGGCUUCGAUCGUGAAAACGAGGCUACAGAAGGCACAUGAGGAUCACCCAUGUUCCUC
[1]
  apparent Kd: 34.4 nM
[2]
  apparent Kd: 454 nM

## CUUUGGAUGUCAGGAUAUUGAAUCAUGGAUGGUAUCUUACAGUCUUACAUGAGGAUCACCCAUGUCGAGAAGGGAUAUCAGCUC
[1]
  apparent Kd: 6.15 nM
[2]
  apparent Kd: 10.5 nM

## CUUUUGUGAGGAUAUCAGUAGUAAAAAAAUAAAAUUACUACUGAGAAGGCACAUGAGGAUCACCCAUGUCUUUC
[1]
  apparent Kd: 122 nM
[2]
  apparent Kd: 76.8 nM

## CUUUUGUGAGGAUAUCAGUAGUAAAAAAAUUAAAUUACUACUGAGAAGGCACAUGAGGAUCACCCAUGUUCCUC
[1]
  apparent Kd: 39.1 nM
[2]
  apparent Kd: 262 nM

## CUUUUGUGAGGAUAUCAGUAGUAAAUAAAUAAAAUUACUAUUGAGAAGGCACAUGAGGAUCACCCAUGUUCCUC
[1]
  apparent Kd: 34.7 nM
[2]
  apparent Kd: 184 nM

## CUUUUGUGAGGAUAUCAGUAGUAAUACAAUAGUAUUAUUACUGAGAAGGCACAUGAGGAUCACCCAUGUUCCUC
[1]
  apparent Kd: 40.9 nM
[2]
  apparent Kd: 125 nM

## CUUUUGUGAGGAUAUUAGUAGUAAAUAAAUAAAAUUACUACUGAGAAGGCACAUGAGGAUCACCCAUGUUCCUC
[1]
  apparent Kd: 33.7 nM
[2]
  apparent Kd: 317 nM

## CUUUUGUGAGGAUAUUAGUAGUAAAUAAAUAAAAUUAUUACUGAGAAGGUACAUGAGGAUCACCCAUGUUCCUC
[1]
  apparent Kd: 18.3 nM
[2]
  apparent Kd: 25.5 nM

## CUUUUGUGAGGAUAUUAGUAGUAAAUAAAUAAAAUUUCUACUGAGAAGGCACAUGAGGAUCACCCAUGUUCCUC
[1]
  apparent Kd: 31.9 nM
[2]
  apparent Kd: 182 nM

## CUUUUGUGAGGAUAUUAGUAGUUAAUAAAUAAAAUUACUACUGAGAAGGCACAUGAGGAUCACCCAUGUUCCUC
[1]
  apparent Kd: 31.5 nM
[2]
  apparent Kd: 226 nM

## CUUUUGUGAGGAUAUUCGUAGUAGGGUCAUGGCACUAUUAUGAAGAAGGCACAUGAGGAUCACCCAUGUACCUU
[1]
  apparent Kd: 15.3 nM
[2]
  apparent Kd: 26.8 nM

## GAAAACAUAGGAUAUACAUGAGGAUCACCCAUGUUAAAAUAAAGAAAGGGAGAAAUAAGUAGAAGGAUGAAAAA
[1]
  apparent Kd: 33.8 nM
[2]
  apparent Kd: 34.2 nM

## GAACACGGAGGAUAUACAUGAGGAUCACCCAUGUUGAUCCUCAUUAAAAUUGAUAACUGUAGAAGGCCGUGAUA
[1]
  apparent Kd: 44.8 nM
[2]
  apparent Kd: 22.2 nM

## GAACAUGAGGAUCACCCAUGUUCUCCAGAAGGCCGUACAUUUAAAAGUGGAUGGAUUAGUGUUGCGGAGGAUAUGGAGGUGCAA
[3]
  apparent Kd: 72 nM
[4]
  apparent Kd: 17.8 nM

## GAACUCGUGAAGGAUAUCCGUACCAAAGCGGCAGGAGAAGGUCACACAUGAGGAUCACCCAUGUGGUACCUCGU
[1]
  apparent Kd: 30 nM
[2]
  apparent Kd: 130 nM

## GAAUAGGCAGGAUAUACAUGAGGAUCACCCAUGUGCCUGCGAAAGGUACGUUCGAAAGGUAGAAGGGCCUAAAC
[1]
  apparent Kd: 12.1 nM
[2]
  apparent Kd: 17.1 nM

## GAAUGGGUAGAAGGACAUGAGGAUCACCCAUGUAGUGUGACUAAGGAUAUUAGAGAAGAUUGACGUAAGAAGGUAGAUGUGAGG
[1]
  apparent Kd: 134 nM
[2]
  apparent Kd: 117 nM

## GAAUUAUUACAGAAGGUGUUUUACAUGAGGAUCACCCAUGUUUUAUUGUUUAAAUUUGUUAUUUACAAGGAUAUGUUCUAUUCU
[3]
  apparent Kd: 27 nM
[4]
  apparent Kd: 21.9 nM

## GACAAACAUGAGGAUCACCCAUGUUCAGACGAACAAGGAUAUGUGUGGAAACCGUACUAUACAGAAGGUGUCUGUC
[3]
  apparent Kd: 39.7 nM
[4]
  apparent Kd: 23.8 nM

## GACAGCUCGUGAGGAUAUACAACACUGCUUCGGCAGUGUAUUAAGAUCACAUGAGGAUCACCCAUGUAGAAGGCACGAGCUGAU
[1]
  apparent Kd: 13.5 nM
[2]
  apparent Kd: 319 nM

## GACAGUGCAAUAAUAAUAAGAUCUACAUGAGGAUCACCCAUGUAGGAUAUCGUCAGGAAUACUGACGAGAAGGACAUAGCACUG
[1]
  apparent Kd: 13.1 nM
[2]
  apparent Kd: 15 nM

## GACAUACGCGAUCCUUGGACAUGAGGAUCACCCAUGUACCGGAAGGAUAUCCUUCGCAAAAGCUAGGAGAAGGUUCGGUAGGUC
[1]
  apparent Kd: 26.1 nM
[2]
  apparent Kd: 86.1 nM

## GACAUGGUCCAGAAGGGCUAUUUAUUUAAGUAUUAUUUAGAACAGCAUAGCAGGAUAUGGCUAACAUGAGGAUCACCCAUGUUC
[3]
  apparent Kd: 18.8 nM
[4]
  apparent Kd: 11.6 nM

## GACAUGGUCCAGAAGGGCUAUUUAUUUAAUUAUUAUUUAGAACAGCAUAGCAGGAUAUGGUUAACAUGAGGAUCACCCAUGUUC
[3]
  apparent Kd: 26.2 nM
[4]
  apparent Kd: 20.8 nM

## GACGCUAAAGGAUAUACAUGAGGAUCACCCAUGUUGAGGAAGGUUAGAUGAGGAGUAAGUAGAAGGUUAGGCGA
[1]
  apparent Kd: 38 nM
[2]
  apparent Kd: 35.6 nM

## GACUGCGUUAUGAAGGAUAUCCGCGUCUGGACAUGAGGAUCACCCAUGUAUACUUGGAUCGUGCAGGAGAAGGUCAAGGGUGAUU
[3]
  apparent Kd: 90 nM
[4]
  apparent Kd: 265 nM

## GACUUCUCUGAGGAUAUUGCAUCAUACGAUUUAUAAGAAGGCAGAACAUGAGGAUCACCCAUGUGGGUUUCUAG
[1]
  apparent Kd: 59 nM
[2]
  apparent Kd: 108 nM

## GACUUGUCAGGAUAUCUUACAUUUGCAUCGUAGUUACCAUUGGAGAAGGGACAUGAGGAUCACCCAUGUUUGGC
[1]
  apparent Kd: 25.6 nM
[2]
  apparent Kd: 23.9 nM

## GAGAAGGUAGGAUAUACGAAUAAAUAGGGUAGGAAGAAGACACAUGAGGAUCACCCAUGUAGAAGGACCAAGAU
[1]
  apparent Kd: 18.8 nM
[2]
  apparent Kd: 38.3 nM

## GAGAAGUCAGGAUAUCCAUGGCGGCACUUGCGUGGUGGCGUGGAGAAGGGACAUGAGGAUCACCCAUGUAAAGU
[1]
  apparent Kd: 49.8 nM
[2]
  apparent Kd: 39.1 nM

## GAGACAUGUGAGAAGGCGCCACACGCGAGUGGGCGAGGAUAUCACAUGAGGAUCACCCAUGUUAGCCCUCGACCGCGACGCGGG
[1]
  apparent Kd: 10.1 nM
[2]
  apparent Kd: 47.3 nM

## GAGAGAGGGUGAGGAUAUUCAGUAAUAAUGAUAGAAGAAGGCACAGACAUGAGGAUCACCCAUGUGGGAAUAAUCCAGAGAGAG
[3]
  apparent Kd: 182 nM
[4]
  apparent Kd: 207 nM

## GAGCACUGAUAAUAAUGUAGAAAUACAUGAGGAUCACCCAUGUAGGAUAUCGUCAGGAAUACUGACGAGAAGGACAUACAGUGC
[1]
  apparent Kd: 15.7 nM
[2]
  apparent Kd: 25.5 nM

## GAGCUAUGAGGAUAUGCAUAUAUACGGAUUCGUGUGGUACUACAUGAGGAUCACCCAUGUAGAAGGCGUGGCUG
[1]
  apparent Kd: 19 nM
[2]
  apparent Kd: 20.8 nM

## GAGGAGCAAGGAUAUACGAGGAUAGGGAAGGUUGGAGAGUGACAUGAGGAUCACCCAUGUAGAAGGUGCAAGGG
[1]
  apparent Kd: 114 nM
[2]
  apparent Kd: 74 nM
